According to ChEMBL document CHEMBL1165853, “Hybrids of 3alpha-methoxyserrat-14-en-21beta-ol (PJ-1) and 3beta-methoxyserrat-14-en-21beta-ol (PJ-2) and various anti-oxidants as cancer chemopreventive agents” (Eur J Med Chem, 2010):
Activity calls are given as the source filed them. The rule behind the calls is not given here.

How the values were obtained:
[1] = Cytotoxicity against human Raji cells assessed as cell viability at 1000 molar ratio by trypan blue staining method; assay type: cell-based; details: read-out: Activity
How it was run: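 Viability was measured by trypan blue staining of Raji cells after the 48 h, 37 °C EBV-EA induction run (n-butyric acid 4 mmol plus TPA 32 pmol), with compound at 1000 mol ratio/32 pmol TPA.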

[2] = Inhibition of TPA-induced EBV-early antigen activation in human Raji cells assessed as EA activation after 48 hrs; assay type: cell-based, human gammaherpesvirus 4
How it was run: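 Raji cells (EBV genome-carrying, virus non-producer Burkitt's lymphoma line; RPMI-1640 with 10% FBS) were seeded at 1×10⁶/mL and held 48 h at 37 °C with n-butyric acid (4 mmol), TPA (32 pmol) and test agent at 1000, 500, 100 or 10 mol ratio/32 pmol TPA. EA-positive cells were scored by indirect immunofluorescence with NPC patient serum, counting ≥500 cells, in triplicate. Results are expressed relative to the butyrate+TPA control (100%), and IC50 is given as mol ratio/32 pmol TPA.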

Mus musculus [3] = test: Inhibition of DMBA-induced/TPA-promoted carcinogenesis in ICR mouse assessed as reduction of mouse bearing papillomas number at 85 nmol administered 1 hr before TPA treatment measured after 20 weeks; assay type: functional
How it was run: (§1)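 In the two-stage mouse skin carcinogenesis model, DMBA was the initiator and TPA the promoter, and test agent was given at 85 nmol alongside DMBA/TPA. Papilloma-bearing mice (%), papillomas per mouse, and tumor length and width were followed through week 20 against a DMBA/TPA-only group.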

Mus musculus [4] = test: Inhibition of DMBA-induced/TPA-promoted carcinogenesis in ICR mouse assessed as reduction of mouse bearing papillomas length at 85 nmol administered 1 hr before TPA treatment measured after 20 weeks; assay type: functional; how it was run: as §1
Mus musculus [5] = species: Mus musculus; test: Toxicity in ICR mouse assessed as change in body weight; assay type: organism-based; details: in vivo
Mus musculus [6] = test: Inhibition of DMBA-induced/TPA-promoted carcinogenesis in ICR mouse assessed as reduction of mouse bearing papillomas width at 85 nmol administered 1 hr before TPA treatment measured after 20 weeks; assay type: functional; how it was run: as §1
Mus musculus [7] = species: Mus musculus; test: Toxicity in ICR mouse assessed as inflammation; assay type: organism-based; details: in vivo
Mus musculus [8] = test: Inhibition of DMBA-induced/TPA-promoted carcinogenesis in ICR mouse assessed as reduction of mouse bearing papillomas at 85 nmol administered 1 hr before TPA treatment measured after 20 weeks; assay type: functional; how it was run: as §1
Mus musculus [9] = species: Mus musculus; test: Toxicity in ICR mouse assessed as lesional damage; assay type: organism-based; details: in vivo
Mus musculus [10] = test: Inhibition of DMBA-induced/TPA-promoted carcinogenesis in ICR mouse assessed as reduction of mouse bearing papillomas at 85 nmol administered 1 hr before TPA treatment measured after 10 to 15 weeks; assay type: functional; how it was run: as §1

Row | Structure (SMILES) | viability at 1000 molar ratio [1] [%] | IC50 [2] [molar ratio] | also measured
1 | COc1cc(/C=C/C(O)/C=C(O)/C=C/c2ccc(OC(=O)CCC(=O)O[C@@H]3CC[C@]4(C)[C@H]5CC[C@H]6[C@@](C)(CC[C@H]7C(C)(C)[C@@H](OC)CC[C@@]76C)CC5=CC[C@H]4C3(C)C)c(OC)c2)ccc1O (stereo partly drawn) | 60 | 460 | 
2 | CO[C@H]1CC[C@@]2(C)[C@@H](CC[C@@]3(C)CC4=CC[C@H]5C(C)(C)[C@H](OC(=O)CCl)CC[C@]5(C)[C@H]4CC[C@@H]32)C1(C)C | 60 | 473 | 
3 | CO[C@@H]1CC[C@@]2(C)[C@@H](CC[C@@]3(C)CC4=CC[C@H]5C(C)(C)[C@H](OC(=O)CCC(=O)Oc6ccc(-c7oc8cc(O)cc(O)c8c(=O)c7O)cc6O)CC[C@]5(C)[C@H]4CC[C@@H]32)C1(C)C | 60 | 350 | inhibition (Mus musculus [3]): Active; Activity (Mus musculus [4]): 28 mm; Activity (Mus musculus [5]): Non-toxic; Activity (Mus musculus [6]): 25 mm; Activity (Mus musculus [7]): Non-toxic; inhibition (INH) (Mus musculus [8]): 73.3%; Activity (Mus musculus [9]): Non-toxic; inhibition (INH) (Mus musculus [10]): 26.6%
4 | COc1cc(/C=C/C(O)=C/C(O)/C=C/c2ccc(OC(=O)CCC(=O)O[C@@H]3CC[C@]4(C)[C@H]5CC[C@H]6[C@@](C)(CC[C@H]7C(C)(C)[C@@H](OC)CC[C@@]76C)CC5=CC[C@H]4C3(C)C)c(OC)c2)ccc1OC(=O)CCC(=O)O[C@@H]1CC[C@]2(C)[C@H]3CC[C@H]4[C@@](C)(CC[C@H]5C(C)(C)[C@@H](OC)CC[C@@]54C)CC3=CC[C@H]2C1(C)C (stereo partly drawn) | 60 | 395 | 
5 | CO[C@H]1CC[C@@]2(C)[C@@H](CC[C@@]3(C)CC4=CC[C@H]5C(C)(C)[C@H](OC(=O)Nc6ccccc6Cl)CC[C@]5(C)[C@H]4CC[C@@H]32)C1(C)C | 50 | 468 | 
6 | CO[C@H]1CC[C@@]2(C)[C@@H](CC[C@@]3(C)CC4=CC[C@H]5C(C)(C)[C@H](OC(N)=O)CC[C@]5(C)[C@H]4CC[C@@H]32)C1(C)C | 60 | 470 | 
7 | COc1cc(/C=C/C(=O)CC(O)/C=C/c2ccc(OC(=O)CC(=O)O[C@@H]3CC[C@]4(C)[C@H]5CC[C@H]6[C@@](C)(CC[C@H]7C(C)(C)[C@@H](OC)CC[C@@]76C)CC5=CC[C@H]4C3(C)C)c(OC)c2)ccc1OC(=O)CC(=O)O[C@@H]1CC[C@]2(C)[C@H]3CC[C@H]4[C@@](C)(CC[C@H]5C(C)(C)[C@@H](OC)CC[C@@]54C)CC3=CC[C@H]2C1(C)C (stereo partly drawn) | 60 | 338 | 
8 | COc1cc(/C=C/C(O)=C/C(O)/C=C/c2ccc(OC(=O)CCC(=O)O[C@@H]3CC[C@]4(C)[C@H]5CC[C@H]6[C@@](C)(CC[C@H]7C(C)(C)[C@H](OC)CC[C@@]76C)CC5=CC[C@H]4C3(C)C)c(OC)c2)ccc1OC(=O)CCC(=O)O[C@@H]1CC[C@]2(C)[C@H]3CC[C@H]4[C@@](C)(CC[C@H]5C(C)(C)[C@H](OC)CC[C@@]54C)CC3=CC[C@H]2C1(C)C (stereo partly drawn) | 60 | 462 | 
9 | CO[C@H]1CC[C@@]2(C)[C@@H](CC[C@@]3(C)CC4=CC[C@H]5C(C)(C)[C@H](OC(=S)Nc6ccccc6)CC[C@]5(C)[C@H]4CC[C@@H]32)C1(C)C | 60 | 460 | 
10 | COc1cc(/C=C/C(O)/C=C(O)/C=C/c2ccc(OC(=O)CCC(=O)O[C@@H]3CC[C@]4(C)[C@H]5CC[C@H]6[C@@](C)(CC[C@H]7C(C)(C)[C@H](OC)CC[C@@]76C)CC5=CC[C@H]4C3(C)C)c(OC)c2)ccc1O (stereo partly drawn) | 60 | 393 | 
11 | CO[C@H]1CC[C@@]2(C)[C@@H](CC[C@@]3(C)CC4=CC[C@H]5C(C)(C)[C@H](OC(=O)CCC(=O)Oc6coc(CO)cc6=O)CC[C@]5(C)[C@H]4CC[C@@H]32)C1(C)C | 70 | 371 | 
12 | CC1(C)CC[C@]2(C(=O)O)CC[C@]3(C)C(=CC[C@@H]4[C@@]5(C)CC[C@H](O)C(C)(C)[C@@H]5CC[C@]43C)[C@@H]2C1 [OLEANOLIC_ACID] |  | 449 | 
13 | COc1cc(/C=C/C(O)/C=C(O)/C=C/c2ccc(OC(=O)CC(=O)O[C@@H]3CC[C@]4(C)[C@H]5CC[C@H]6[C@@](C)(CC[C@H]7C(C)(C)[C@@H](OC)CC[C@@]76C)CC5=CC[C@H]4C3(C)C)c(OC)c2)ccc1O (stereo partly drawn) | 60 | 358 | 
14 | CO[C@H]1CC[C@@]2(C)[C@@H](CC[C@@]3(C)CC4=CC[C@H]5C(C)(C)[C@H](OC(=O)CCC(=O)Oc6ccc(-c7oc8cc(O)cc(O)c8c(=O)c7O)cc6O)CC[C@]5(C)[C@H]4CC[C@@H]32)C1(C)C | 60 | 330 | papillomas per mouse (Mus musculus [3]): 4.7 papillomas/mouse; Activity (Mus musculus [4]): 26 mm; Activity (Mus musculus [5]): Non-toxic; Activity (Mus musculus [6]): 24 mm; Activity (Mus musculus [7]): Non-toxic; inhibition (INH) (Mus musculus [8]): 86.6%; Activity (Mus musculus [9]): Non-toxic; inhibition (INH) (Mus musculus [10]): 20%
15 | COc1cc(/C=C/C(O)=C/C(O)/C=C/c2ccc(OC(=O)CC(=O)O[C@@H]3CC[C@]4(C)[C@H]5CC[C@H]6[C@@](C)(CC[C@H]7C(C)(C)[C@H](OC)CC[C@@]76C)CC5=CC[C@H]4C3(C)C)c(OC)c2)ccc1OC(=O)CC(=O)O[C@@H]1CC[C@]2(C)[C@H]3CC[C@H]4[C@@](C)(CC[C@H]5C(C)(C)[C@H](OC)CC[C@@]54C)CC3=CC[C@H]2C1(C)C (stereo partly drawn) | 60 | 335 | 
16 | CO[C@@H]1CC[C@@]2(C)[C@@H](CC[C@@]3(C)CC4=CC[C@H]5C(C)(C)[C@H](OC(=O)CCC(=O)Oc6coc(CO)cc6=O)CC[C@]5(C)[C@H]4CC[C@@H]32)C1(C)C | 70 | 370 | 
17 | COc1cc(/C=C/C(O)/C=C(O)/C=C/c2ccc(OC(=O)CC(=O)O[C@@H]3CC[C@]4(C)[C@H]5CC[C@H]6[C@@](C)(CC[C@H]7C(C)(C)[C@H](OC)CC[C@@]76C)CC5=CC[C@H]4C3(C)C)c(OC)c2)ccc1O (stereo partly drawn) | 60 | 354 | 
18 | CO[C@H]1CC[C@@]2(C)[C@@H](CC[C@@]3(C)CC4=CC[C@H]5C(C)(C)[C@H](OC(=O)Nc6ccccc6)CC[C@]5(C)[C@H]4CC[C@@H]32)C1(C)C | 60 | 459 | 
19 | CO[C@H]1CC[C@@]2(C)[C@@H](CC[C@@]3(C)CC4=CC[C@H]5C(C)(C)[C@H](OC(=O)NS(=O)(=O)c6ccc(C)cc6)CC[C@]5(C)[C@H]4CC[C@@H]32)C1(C)C | 60 | 461 | 
